Test results reported in PMC5242338 (Molecular imaging and biology : MIB : the official …, 2016).
Where a SMILES comes first, the peptide text is derived from it. Bridges are numbered along the chain shown (N, C = ends). [ ]: non-standard residue; d: D form. The star is where a group is joined. NOTA = O=C(O)CN1CCN(CC(=O)O)CCN(CC(=O)*)CC1; 2Nal = N[C@@H](Cc1ccc2ccccc2c1)C(=O)O; Cit = NC(=O)NCCC[C@H](N)C(=O)O

Legend:
in vivo = assay: in vivo; design: species or system mice; conditions: mouse, iv, 100 uCi/mouse, total radioactivity
CHO-CXCR4 and CHO tumors = format: in vivo, mice
CHO-CXCR4 cells = assay: Cell uptake, internalization and efflux of tracer; format: cell-based, Chinese hamster
Summary of the method: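 CHO-CXCR4 cells (F-12K, 10 % FBS) seeded at 1×10^5/well and given 11.1 kBq (0.3 µCi) tracer at 37 °C for 5–120 min. Blocking used 10 µg/well (22 µM) unlabeled peptide for 2 h. Cells were washed twice with cold PBS, lysed in 0.1 M NaOH and γ-counted. For internalization, an extra 1 min wash in 50 mM glycine/0.1 M NaCl, pH 2.8, was added. For efflux, cells were loaded for 2 h, then given tracer-free medium. Values are % of added activity, mean of three experiments ± SD.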

N=C(N)NCCC[C@H](NC(=O)[C@@H]1CSSC[C@H](NC(=O)[C@H](Cc2ccc3ccccc3c2)NC(=O)[C@H](CCCNC(=N)N)NC(=O)[C@H](CCCNC(=N)N)NC(=O)CN2CCN(CC(=O)O)CCN(CC(=O)O)CC2)C(=O)N[C@@H](Cc2ccc(O)cc2)C(=O)N[C@@H](CCCNC(N)=O)C(=O)N[C@@H](CCCCN)C(=O)N[C@H](CCCCN)C(=O)N2CCC[C@H]2C(=O)N[C@@H](Cc2ccc(O)cc2)C(=O)N[C@@H](CCCNC(=N)N)C(=O)N[C@@H](CCCNC(N)=O)C(=O)N1)C(N)=O [Al[^18F]NOTA-T140] ({NOTA}-RR[2Nal]CY[Cit]K[dK]PYR[Cit]CR-NH2; disulfide 4-13) showed a tissue uptake at 2 h (in vivo; biodistribution: bone) of 2.95 ± 0.74 %ID/g, a tissue uptake at 2 h (in vivo; biodistribution: kidneys) of 32.8 ± 2.62 %ID/g and a tissue uptake at 2 h (in vivo; biodistribution: liver) of 34.2 ± 4.98 %ID/g. For the same compound, the tissue uptake at 2 h (in vivo; biodistribution: spleen) was 6.37 ± 1.18 %ID/g, the “reduction in CHO-CXCR4 tumor uptake on blocking” value (CHO-CXCR4 and CHO tumors; co-injection of 100 µg unlabeled peptide, PET 1 h post-injection) was 50–60% and the “change of tracer uptake in the bone on blocking” value (CHO-CXCR4 and CHO tumors; mouse, in vivo) was “significantly reduced”. For the same compound, the “cell uptake with blocking by unlabeled peptide” value (CHO-CXCR4 cells; 2 h, 10 µg/well (22 µM) unlabeled peptide) was 5.11±0.35%, the “share of the uptake due to internalization” value (CHO-CXCR4 cells; 2 h, acid wash (glycine pH 2.8) removes surface-bound tracer) was roughly 50% and the “efflux from the cells” value (CHO-CXCR4 cells; after 2 h loading at 37 °C, medium replaced) was “slow”.
